In ChEMBL document CHEMBL4842372, “Discovery of ARD-2585 as an Exceptionally Potent and Orally Active PROTAC Degrader of Androgen Receptor for the Treatment of Advanced Prostate Cancer” (J Med Chem, 2021):
Calls of active or inactive are those of the source. No cut-off for these calls is given here.

Key:
[1] = Drug distribution in prostate gland of CB17:SCID mouse xenografted with human VCaP cells at 20 mg/kg, po measured at 6 hrs by LCMS analysis; assay type: ADME, organism-based; details: read-out: Drug uptake
Method in brief: (§1)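 Tumor-bearing male CB17 SCID mice (VCaP xenografts) given one 20 mg/kg oral dose in 100% PEG200, three mice per time point; plasma, tumor, liver, kidney, prostate and heart taken at 1, 6 and 24 h; tissues homogenised in water/acetonitrile, protein precipitated with cold acetonitrile, drug quantified by LC–MS/MS; ratios are tissue over plasma level.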

[2] = Drug distribution in CB17:SCID mouse xenografted with human VCaP cells assessed as kidney to plasma ratio at 20 mg/kg, po measured at 1 hrs by LCMS analysis; assay type: ADME, organism-based; method in brief: as §1
[3] = Drug distribution in heart of CB17:SCID mouse xenografted with human VCaP cells at 20 mg/kg, po measured at 1 hrs by LCMS analysis; assay type: ADME, organism-based; details: read-out: Drug uptake; method in brief: as §1
[4] = Drug distribution in CB17:SCID mouse xenografted with human VCaP cells assessed as liver to plasma ratio at 20 mg/kg, po measured at 6 hrs by LCMS analysis; assay type: ADME, organism-based; method in brief: as §1
[5] = Drug distribution in CB17:SCID mouse xenografted with human VCaP cells assessed as tumor to plasma ratio at 20 mg/kg, po measured at 24 hrs by LCMS analysis; assay type: ADME, organism-based; method in brief: as §1
[6] = Drug distribution in CB17:SCID mouse xenografted with human VCaP cells assessed as kidney to plasma ratio at 20 mg/kg, po measured at 24 hrs by LCMS analysis; assay type: ADME, organism-based; method in brief: as §1
VCaP = test: Antitumor activity against human VCaP cells xenografted in CB17:SCID mouse assessed as tumor growth inhibition at 20 mg/kg, po treated for 37 days relative to control; assay type: functional; details: 888 h, time 37 day, read-out: TGI
[7] = target: T1, Protein cereblon/Androgen receptor (Homo sapiens, UniProt P10275+Q96SW2); test: Protac activity at CRBN/AR in human VCaP cells assessed as maximal AR degradation at 0.1 nM after 24 hrs by Western blot analysis relative to control; assay type: cell-based
T1 sequence (P10275 whole entry, looked up): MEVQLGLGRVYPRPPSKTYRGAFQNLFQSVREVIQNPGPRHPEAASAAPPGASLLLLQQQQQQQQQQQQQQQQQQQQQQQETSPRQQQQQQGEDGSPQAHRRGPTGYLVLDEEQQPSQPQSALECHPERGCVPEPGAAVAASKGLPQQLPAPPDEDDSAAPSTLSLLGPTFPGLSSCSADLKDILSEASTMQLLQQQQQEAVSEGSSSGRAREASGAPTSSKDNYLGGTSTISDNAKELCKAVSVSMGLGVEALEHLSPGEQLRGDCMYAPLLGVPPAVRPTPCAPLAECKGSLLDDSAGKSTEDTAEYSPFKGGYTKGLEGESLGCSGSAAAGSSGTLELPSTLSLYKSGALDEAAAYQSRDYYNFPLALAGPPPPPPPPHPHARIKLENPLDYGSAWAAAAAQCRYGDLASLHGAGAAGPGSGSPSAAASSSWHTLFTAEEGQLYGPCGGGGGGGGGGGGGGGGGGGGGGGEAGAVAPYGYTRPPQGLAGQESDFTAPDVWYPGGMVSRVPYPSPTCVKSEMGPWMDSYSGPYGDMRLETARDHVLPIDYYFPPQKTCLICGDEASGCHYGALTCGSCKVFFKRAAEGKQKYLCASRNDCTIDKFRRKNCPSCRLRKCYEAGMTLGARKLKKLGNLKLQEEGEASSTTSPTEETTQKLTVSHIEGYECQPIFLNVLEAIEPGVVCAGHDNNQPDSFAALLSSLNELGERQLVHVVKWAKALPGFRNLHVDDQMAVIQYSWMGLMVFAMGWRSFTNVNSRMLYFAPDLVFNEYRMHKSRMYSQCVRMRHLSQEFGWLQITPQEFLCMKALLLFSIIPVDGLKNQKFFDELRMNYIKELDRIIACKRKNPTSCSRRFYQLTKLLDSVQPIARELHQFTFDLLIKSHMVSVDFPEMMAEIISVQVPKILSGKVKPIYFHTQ
T1 sequence (Q96SW2 whole entry, looked up): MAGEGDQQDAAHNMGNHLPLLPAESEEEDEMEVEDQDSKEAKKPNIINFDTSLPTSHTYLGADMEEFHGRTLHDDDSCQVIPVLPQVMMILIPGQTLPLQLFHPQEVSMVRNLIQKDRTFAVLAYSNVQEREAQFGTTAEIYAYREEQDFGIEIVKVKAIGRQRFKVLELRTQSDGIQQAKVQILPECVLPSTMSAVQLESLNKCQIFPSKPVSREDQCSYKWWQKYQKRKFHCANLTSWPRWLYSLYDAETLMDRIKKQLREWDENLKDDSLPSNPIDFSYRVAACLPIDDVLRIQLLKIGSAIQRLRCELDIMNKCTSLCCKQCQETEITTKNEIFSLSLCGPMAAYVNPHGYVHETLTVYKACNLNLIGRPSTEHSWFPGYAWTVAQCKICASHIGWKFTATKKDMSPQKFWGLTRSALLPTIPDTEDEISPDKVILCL
Method in brief: (§2)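 Western blot of AR after 24 h exposure to a concentration series in ATCC-derived cells, all with 10% FBS at 37 °C and 5% CO2: LNCaP and 22Rv1 in RPMI1640, VCaP in DMEM with Glutamax, MDA-PCa-2b in F-12K. Lysis in RIPA with protease and phosphatase inhibitors, then 4–12% SDS-PAGE and PVDF transfer. Band minus background is normalised to GAPDH.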

[8] = target: T1, Protein cereblon/Androgen receptor; test: Protac activity at CRBN/AR in human VCaP cells assessed as reduction in AR protein level at 3 nM after 24 hrs by Western blot analysis relative to control; assay type: cell-based; method in brief: as §2
[9] = tested on: Protein cereblon/Androgen receptor (Homo sapiens), P10275+Q96SW2 [T878A]; test: Protac activity at CRBN/AR T878A mutant in human LNCaP cells assessed as reduction in AR protein level at 3 nM after 24 hrs by Western blot analysis relative to control; assay type: cell-based; method in brief: as §2
[10] = target: T1, Protein cereblon/Androgen receptor; test: Protac activity at CRBN/AR in human 22Rv1 cells assessed as reduction in AR protein level at 30 nM after 24 hrs by Western blot analysis relative to control; assay type: cell-based; method in brief: as §2
LNCaP = test: Potency index, ratio of ARV-110 IC50 to compound IC50 for reduction in AR degradation human LNCaP cells after 24 hrs by Western blot analysis; assay type: functional
[11] = tested on: Protein cereblon/Androgen receptor (Homo sapiens), P10275+Q96SW2 [T878A]; test: Protac activity at CRBN/AR T878A mutant in human LNCaP cells assessed as reduction in AR protein level at 100 nM after 3 hrs in presence of N-((1r,4r)-4-((3-chloro-4-cyanophenyl)(methyl)amino)cyclohexyl)-4-(4-methylpiperazin-1-yl)benzamide by Western blot analysis

CN(c1ccc(C#N)c(Cl)c1)[C@H]1CC[C@H](NC(=O)c2ccc(N3CCN(C4CN(c5ccc6c(c5)C(=O)N(C5CCC(=O)NC5=O)C6=O)C4)CC3)cc2)CC1 (stereo partly drawn)
concentration at 6 h [1]: 76 ng/g | Kp at 1 h [2]: 6.2 | concentration at 1 h [3]: 210 ng/g | Kp at 6 h [4]: 26.2 | Kp at 24 h [5]: 1.4 | Kp at 24 h [6]: 1.7 | inhibition in vivo at 20 mg/kg (VCaP): 74.3% | Emax [7]: > 95% | inhibition [8]: 80% | inhibition [9]: 80% | inhibition [10]: 80% | Ratio (LNCaP): 10 | Activity [11]: inactive
